Laboratory results: the array DNA melting data of Ke et al. (doi:10.1101/2024.01.08.574731)

Legend:
[1] = folding enthalpy; higher = less favourable; fluorescence melt of hairpins on a sequencing array, two-state fit; conditions: sodium 0.088 M
Summary of the method: (§1)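 In 50 mM Na-HEPES pH 8.0 containing 25 mM NaCl, hairpins from the library on a sequenced MiSeq flow cell were imaged for Cy3 fluorescence at 2.5 °C steps up to 60 °C, with Cy3 and quencher oligos annealed. After normalisation to pre-quench Cy3 and to control constructs, two-state fits with bootstrapping gave melting temperature and folding enthalpy. Four replicates were combined by inverse-variance weighting, and fitted temperatures were shifted up by 9.35 °C to match UV melts.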

[2] = melting temperature; fluorescence melt of hairpins on a sequencing array, two-state fit, raised by 9.35 °C to match UV melts; conditions: sodium 0.088 M
Summary of the method: as §1

| Sequence | folding enthalpy [1] | Tm [2] |
| --- | --- | --- |
| GCTTACGAAAGTAGTAGC ((((((....)))..))) | -27.9 kcal/mol | 34.8 °C |
| GCTTAGAAATAAGC (((((....))))) | -18 kcal/mol | 40.5 °C |
| GCTTAGACGAAAGTCAGC (((..(((....)))))) | -18.2 kcal/mol | 41.6 °C |
| GCTTAGCCGAAAGGCAGC (((..(((....)))))) | -16.4 kcal/mol | 45.5 °C |
| GCTTAGCGAAAGCAAAGC ((((.((....)).)))) | -23.6 kcal/mol | 59.8 °C |
| GCTTAGCGAAAGCAGAGC (((..((....))..))) | -19 kcal/mol | 50 °C |
| GCTTAGCGAAAGCCAAGC ((((.((....)).)))) | -22.1 kcal/mol | 53.5 °C |
| GCTTAGCGAAAGCTATGC ((.((((....)))).)) | -26.6 kcal/mol | 59.5 °C |
| GCTTAGCGAAAGCTTAGC (((.(((....))).))) | -43.1 kcal/mol | 51.9 °C |
| GCTTAGGAAACTAAGC ((((((....)))))) | -31.7 kcal/mol | 52.7 °C |
| GCTTAGGGAAACCCAAGC ((((.((....)).)))) | -26.7 kcal/mol | 44 °C |
| GCTTAGGGAAACCTAAGC (((((((....))))))) | -34 kcal/mol | 59.8 °C |
| GCTTATCCGAAAGGAAGC (((..(((....)))))) | -15.5 kcal/mol | 34.3 °C |
| GCTTATCGAAAGATAGC (((.(((....)))))) | -27.5 kcal/mol | 43.4 °C |
| GCTTATGGAAACATAGGC ((.((((....)))).)) | -32.8 kcal/mol | 41.6 °C |
| GCTTCACGAAAGTGCAGC (((.(((....))).))) | -27.7 kcal/mol | 51.6 °C |
| GCTTCACGAAAGTGTAGC (((.(((....))).))) | -30.2 kcal/mol | 53.8 °C |
| GCTTCAGCGAAAGCTAGC (((..(((....)))))) | -9.89 kcal/mol | 41.2 °C |
| GCTTCAGGAAACTAAAGC ((((.((....)).)))) | -26.3 kcal/mol | 28.7 °C |

| Sequence | folding enthalpy [1] | Tm [2] |
| --- | --- | --- |
| GCTTCCACGAAAGTGAGC (((..(((....)))))) | -12.3 kcal/mol | 33.7 °C |
| GCTTCCGAAAGGAACAGC ((((((....)))..))) | -15.1 kcal/mol | 38.3 °C |
| GCTTCCGAAAGGACAAGC ((((((....)))..))) | -24.2 kcal/mol | 38.5 °C |
| GCTTCCGAAAGGACGAGC ((((((....)))..))) | -18.8 kcal/mol | 37.6 °C |
| GCTTCCGAAAGGAGGAGC ((((((....)))..))) | -21 kcal/mol | 39.1 °C |
| GCTTCCGAAAGGATTAGC ((((((....)))..))) | -23.2 kcal/mol | 38.3 °C |
| GCTTCCGGAAACGGAGGC ((.((((....)))).)) | -36.4 kcal/mol | 54.6 °C |
| GCTTCGACGAAAGTCAGC (((..(((....)))))) | -13.1 kcal/mol | 33.5 °C |
| GCTTCGCCGAAAGGCAGC (((..(((....)))))) | -10.4 kcal/mol | 40.9 °C |
| GCTTCGCGAAAGCATAGC (((..((....))..))) | -14.5 kcal/mol | 36.3 °C |
| GCTTCGCGAAAGCCATGC ((.(.((....)).).)) | -9.05 kcal/mol | 34.6 °C |
| GCTTCGCGAAAGCCCAGC (((..((....))..))) | -7.98 kcal/mol | 31.2 °C |
| GCTTCGCGAAAGCGATGC ((.((((....)))).)) | -17.4 kcal/mol | 65.7 °C |
| GCTTCGCGAAAGCGTAGC (((.(((....))).))) | -42.6 kcal/mol | 55.7 °C |
| GCTTCGGGAAACCGAAAC (.(((((....))))).) | -15.4 kcal/mol | 40.2 °C |
| GCTTCTCGAAAGAGCAGC (((.(((....))).))) | -24 kcal/mol | 46.8 °C |
| GCTTCTGGAAACGGAAGC (((((.(....).))))) | -46.4 kcal/mol | 51.6 °C |
| GCTTGAGAAATCAAGC ((((((....)))))) | -35.3 kcal/mol | 55.8 °C |
| GCTTGAGCGAAAGCTAGC (((..(((....)))))) | -13.9 kcal/mol | 47.8 °C |
